This note sets out measurements from ChEMBL document CHEMBL2086299, “Melanogenesis inhibitory and fibroblast proliferation accelerating effects of noroleanane- and oleanane-type triterpene oligoglycosides from the flower buds of Camellia japonica” (2012).

Assay [1] is described as follows: Induction of proliferation of neonatal skin fibroblasts assessed as WST-8 formazan accumulation per well at 10 uM after 48 hrs by WST-8 assay relative to control. Format: functional, Homo sapiens, Skin fibroblast. Summed up: (§1)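 Normal human neonatal skin fibroblasts NB1RGB (DMEM 1 g/L glucose, 10% FBS, 37 °C, 5% CO2) seeded 5.0 × 10^4 cells/well in 96-well plates. Incubated 48 h with compound (DMSO, final 0.1%). Water-soluble WST-8 formazan read at 450 nm (ref 655 nm) and expressed as % of vehicle control.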

Assay [2] is described as follows: Induction of proliferation of neonatal skin fibroblasts assessed as protein content per well at 50 uM after 48 hrs by […] relative to control. It counts as functional, Homo sapiens, Skin fibroblast. Summed up:
(§2)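 Normal human neonatal skin fibroblasts NB1RGB seeded 5.0 × 10^4 cells/well in 96-well plates. Exposed 48 h to compound (DMSO, final 0.1%). Cellular protein content determined by BCA protein assay and expressed as % of vehicle control.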

A short description of assay [3]: Induction of proliferation of neonatal skin fibroblasts assessed as protein content per well at 10 uM after 48 hrs by […] relative to control. It counts as functional, Homo sapiens, Skin fibroblast. Summed up: as §2
The nature of assay [4]: Induction of proliferation of neonatal skin fibroblasts assessed as WST-8 formazan accumulation per well at 50 uM after 48 hrs by WST-8 assay relative to control. Format: functional, Homo sapiens, Skin fibroblast. Summed up:
as §1

A short description of assay [5]: Inhibition of melanogenesis in theophylline-stimulated mouse B16-4A5 cells at 5 uM after 72 hrs by microplate reader. Format: functional. Set-up: scale not given: the % may be the effect or the level left. Summed up:
(§3)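 B16 melanoma 4A5 cells seeded 2.0 × 10^4 cells/well in 24-well plates and cultured 24 h. Then 72 h with compound plus 1 mM theophylline (DMSO, final 0.1%). Cells trypsin/EDTA-harvested, washed, lysed in 1 M NaOH (80 °C, 30 min). Lysate melanin read by OD at 405 nm (ref 655 nm). Inhibition (%) = [(A − B)/A] × 100 versus vehicle. Mean ± SEM, n = 4.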

Assay [6] in a line: Induction of proliferation of neonatal skin fibroblasts assessed as WST-8 formazan accumulation per well at 20 uM after 48 hrs by WST-8 assay relative to control. Format: functional, Homo sapiens, Skin fibroblast. The method in brief: as §1
The nature of assay [7]: Induction of proliferation of neonatal skin fibroblasts assessed as protein content per well at 20 uM after 48 hrs […] relative to control. It counts as functional, Homo sapiens, Skin fibroblast. Summed up: as §2
Assay [8] is described as follows: Antiproliferative activity against mouse B16-4A5 cells at 5 uM after 72 hrs by WST-8 assay. It counts as functional. Summed up:
(§4)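 Murine B16 melanoma 4A5 cells (DMEM 4.5 g/L glucose, 10% FBS) seeded 5.0 × 10^4 cells/well in 96-well plates and cultured 24 h. Then 72 h with 1 mM theophylline plus compound (DMSO, final 0.1%). Cells washed with PBS, WST-8 formazan read at 450 nm (ref 655 nm). Inhibition (%) = [(A − B)/A] × 100 versus vehicle. Mean ± SEM, n = 4.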

Assay [9] is described as follows: Inhibition of melanogenesis in theophylline-stimulated mouse B16-4A5 cells at 10 uM after 72 hrs by microplate reader. Also on record: scale not given: the % may be the effect or the level left. It counts as functional. Summed up:
as §3

Assay [10] can be described thus: Inhibition of melanogenesis in theophylline-stimulated mouse B16-4A5 cells at 20 uM after 72 hrs by microplate reader. It counts as functional. Set-up: scale not given: the % may be the effect or the level left. The method in brief: as §3
The nature of assay [11]: Antiproliferative activity against mouse B16-4A5 cells at 10 uM after 72 hrs by WST-8 assay. It counts as functional. Summed up: as §4
Assay [12] in a line: Induction of proliferation of neonatal skin fibroblasts assessed as protein content per well at 5 uM after 48 hrs by […] relative to control. It counts as functional, Homo sapiens, Skin fibroblast. The method in brief:
as §2

Assay [13] can be described thus: Induction of proliferation of neonatal skin fibroblasts assessed as WST-8 formazan accumulation per well at 5 uM after 48 hrs by WST-8 assay relative to control. It counts as functional, Homo sapiens, Skin fibroblast. The method in brief: as §1
Assay [14] is described as follows: Antiproliferative activity against mouse B16-4A5 cells at 20 uM after 72 hrs by WST-8 assay. It counts as functional. Summed up: as §4

Consider `C/C=C(\C)C(=O)O[C@H]1CC(C)(C)C[C@H]2C3=CC[C@@H]4[C@@]5(C)CC[C@H](O[C@@H]6O[C@H](C(=O)O)[C@@H](O)[C@H](O[C@@H]7O[C@H](CO)[C@H](O)[C@H](O)[C@H]7O[C@@H]7O[C@@H](C)[C@H](O)[C@@H](O)[C@H]7O)[C@H]6O[C@@H]6O[C@H](CO)[C@@H](O)[C@H](O)[C@H]6O)C(C)(C)[C@@H]5CC[C@@]4(C)[C@]3(C)[C@@H](O)[C@@H](O)[C@@]12CO` [SASANQUASAPONIN II], for which the Activity in assay [1] is listed as 16.8%; in assay [2], 48.9%; in [3] it was 53.9%; in assay [4], 16.5%.

As for `CCC/C=C\C(=O)O[C@H]1CC(C)(C)C[C@H]2C3=CC[C@@H]4[C@@]5(C)CC[C@H](O[C@@H]6O[C@H](C(=O)O)[C@@H](O)[C@H](O[C@@H]7O[C@H](CO)[C@H](O)[C@H](O)[C@H]7O[C@@H]7O[C@@H](C)[C@H](O)[C@@H](O)[C@H]7O)[C@H]6O[C@@H]6O[C@H](CO)[C@@H](O)[C@H](O)[C@H]6O)C(C)(C)[C@@H]5CC[C@@]4(C)[C@]3(C)[C@@H](O)[C@@H](O)[C@@]12CO` [SASANQUASAPONIN I], the Activity in [1] was 34.9%; in assay [2] it was 44.8%; in [3], 71.5%; in [4], 16.4%.

In the case of `CC1(C)CC[C@]2(O)[C@H](O)C[C@]3(C)C(=CC[C@@H]4[C@@]5(C)CC[C@H](O[C@@H]6O[C@H](C(=O)O)[C@@H](O)[C@H](O[C@@H]7O[C@H](CO)[C@H](O)[C@H](O)[C@H]7O[C@@H]7O[C@H](CO)[C@@H](O)[C@H](O)[C@H]7O)[C@H]6O[C@@H]6O[C@H](CO)[C@H](O)[C@H](O)[C@H]6O)C(C)(C)[C@@H]5CC[C@]43C)[C@@H]2C1` (relative stereo), the Activity was 21.9% in assay [5]; 110% in [1]; 116.2% in assay [6]; 114.9% in assay [7]; 1.9% in assay [8]; 110.6% in assay [3]. In addition, the Activity in assay [9] came to 16.7%; in assay [10], 23.3%; in assay [11], 4.3%; in assay [12], 113.9%; in [13] it was 108.3%; in assay [14], 13.3%.

For `C/C=C(\C)C(=O)O[C@H]1[C@H](OC(=O)/C(C)=C/C)[C@]2(CO)[C@H](O)[C@H](O)[C@]3(C)C(=CC[C@@H]4[C@@]5(C)CC[C@H](O[C@@H]6O[C@H](C(=O)O)[C@@H](O)[C@H](O[C@@H]7O[C@H](CO)[C@H](O)[C@H](O)[C@H]7O[C@@H]7O[C@@H](C)[C@H](O)[C@@H](O)[C@H]7O)[C@H]6O[C@@H]6O[C@H](CO)[C@@H](O)[C@H](O)[C@H]6O)C(C)(C)[C@@H]5CC[C@]43C)[C@@H]2CC1(C)C` [YUCHASAPONIN A], the Activity in [1] is given as 16.6%; in assay [2], 49.4%; in assay [3] it was 45.3%; in [4], 16.8%.

Consider `CC1(C)CC[C@]2(C=O)[C@H](O)C[C@]3(C)C(=CC[C@@H]4[C@@]5(C)CC[C@H](O[C@@H]6O[C@H](C(=O)O)[C@@H](O)[C@H](O[C@@H]7O[C@H](CO)[C@H](O)[C@H](O)[C@H]7O[C@@H]7O[C@H](CO)[C@@H](O)[C@H](O)[C@H]7O)[C@H]6O[C@@H]6O[C@H](CO)[C@H](O)[C@H](O)[C@H]6O)C(C)(C)[C@@H]5CC[C@]43C)[C@@H]2C1` (relative stereo), for which the Activity was -19.7% in assay [5]; 102.5% in assay [1]; 102.2% in [6]; 110% in assay [7]; 17.4% in assay [8]; 120.3% in [3]. Moreover, the Activity came to 16.3% in [9]; 91.6% in [10]; 55% in [11]; 120.4% in assay [12]; 102.1% in assay [13]; 52.8% in assay [14].

`C/C=C(/C)C(=O)O[C@H]1CC(C)(C)C[C@H]2C3=CC[C@@H]4[C@@]5(C)CC[C@H](O[C@@H]6O[C@H](C(=O)O)[C@@H](O)[C@H](O[C@@H]7O[C@H](CO)[C@H](O)[C@H](O)[C@H]7O[C@@H]7O[C@@H](C)[C@H](O)[C@@H](O)[C@H]7O)[C@H]6O[C@@H]6O[C@H](CO)[C@@H](O)[C@H](O)[C@H]6O)C(C)(C)[C@@H]5CC[C@@]4(C)[C@]3(C)[C@@H](O)[C@@H](O)[C@@]12CO` [SASANQUASAPONIN III]: the Activity in [1] came to 16.6%; in assay [2] it was 48.8%; in assay [3], 48.6%; in assay [4], 16.8%.

Regarding `CC1(C)CC[C@]2(O)C(=O)C[C@]3(C)C(=CC[C@@H]4[C@@]5(C)CC[C@H](O[C@@H]6O[C@H](C(=O)O)[C@@H](O)[C@H](O[C@@H]7O[C@H](CO)[C@H](O)[C@H](O)[C@H]7O[C@@H]7O[C@H](CO)[C@@H](O)[C@H](O)[C@H]7O)[C@H]6O[C@H]6O[C@@H](CO)[C@@H](O)[C@@H](O)[C@@H]6O)C(C)(C)C5CC[C@]43C)[C@@H]2C1` (some centres not stated) [CAMELLIOSIDE A], the Activity is recorded as 12.1% in [5]; 114.3% in assay [1]; 113.6% in assay [6]; 113.8% in assay [7]; -3.8% in assay [8]; 126.9% in assay [3]. For the same compound, the Activity in assay [9] is recorded as 36%; in assay [10] it was 74.9%; in [11], 5.1%; in assay [12], 120.8%; in [13] it was 114.6%; in assay [14] it was 19.7%.

Turning to `CC(=O)O[C@@H]1[C@H](O)[C@@H](O)[C@H](O[C@H]2[C@H](O[C@H]3CC[C@]4(C)[C@H]5CC=C6[C@@H]7CC(C)(C)CC[C@]7(O)C(=O)C[C@@]6(C)[C@]5(C)CC[C@H]4C3(C)C)O[C@H](C(=O)O)[C@@H](O)[C@@H]2O[C@@H]2O[C@H](CO)[C@H](O)[C@H](O)[C@H]2O[C@@H]2O[C@H](CO)[C@@H](O)[C@H](O)[C@H]2O)O[C@@H]1CO` [CAMELLIOSIDE B], the Activity is on record as 33.1% in [5]; 121.5% in assay [1]; 132.1% in assay [6]; 130.1% in assay [7]; 11.9% in [8]; 130% in [3]. Also, the Activity was 64.6% in assay [9]; 95% in [10]; 26% in assay [11]; 122.3% in [12]; 111.5% in assay [13]; 49% in [14].

Consider `O.O=C1O[C@H]([C@@H](O)CO)C(O)=C1OP(=O)([O-])[O-].[Mg+2]`, for which the Activity in [1] was 123.7%; in [6] it was 122.8%; in assay [7] it was 117.4%; in assay [3], 109.6%; in assay [12], 112.8%; in assay [13], 109.2%.

Take `CC1(C)CC[C@]2(CO)[C@H](O)C[C@]3(C)C(=CC[C@@H]4[C@@]5(C)CC[C@H](O[C@@H]6O[C@H](C(=O)O)[C@@H](O)[C@H](O[C@@H]7O[C@H](CO)[C@H](O)[C@H](O)[C@H]7O[C@@H]7O[C@H](CO)[C@@H](O)[C@H](O)[C@H]7O)[C@H]6O[C@@H]6O[C@H](CO)[C@H](O)[C@H](O)[C@H]6O)C(C)(C)[C@@H]5CC[C@]43C)[C@@H]2C1` [CAMELLIOSIDE D]: the Activity in [5] was 0.3%; in [1], 98.6%; in [6], 108.6%; in assay [7] it was 94.7%; in [8], 16.1%; in assay [3] it was 113.1%. Besides, the Activity in [9] is recorded as -6.2%; in assay [10], 8.3%; in assay [11], 16.3%; in assay [12], 110.7%; in assay [13], 107.6%; in assay [14], 29.5%.
